Test results published in ChEMBL document CHEMBL1122201, “Carboxyimamidate, a low-molecular-weight polyelectrolyte with antitumor properties and low toxicity” (1982).
Where “and” joins values, the source holds several entries; their conditions need not be identical. Equal values may be shown once.

Key:
Mus musculus [1] = species: Mus musculus; assay: Increase in mean life span was measured against colon carcinoma 26 cells; assay type: functional, Colon 26
Outline: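 Colon carcinoma 26: 0.5 mL of 1% brei implanted sc or ip in groups of 10 CD2F1 mice. Drug given ip in sterile saline, 0.5 mL/mouse, at or below the maximally tolerated dose for the schedule. Mean life span excludes long-term tumor-free survivors. Animals held 60 days; Student's t test against untreated controls.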

Mus musculus [2] = assay: Percent increase of mean life span of treated groups relative to the mean of the untreated control groups in the subcutaneous Lewis Lung Carcinoma model at a dose of 2400-2512 (mg/kg)/day; assay type: functional
Outline: (§1)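 Lewis lung carcinoma model in mice, groups of 10. Dosing daily on days 1-5, 1-8 or 1-10, ip or subcutaneous. Dose ranges pooled from nine independent experiments run at different levels. ILS is the percent increase in mean life span, excluding cures, over the mean of 3 or 4 untreated control groups of 10. Survivors scored at day 60.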

[3] = test system: Walker carcinosarcoma 256 (Rattus norvegicus); assay: Tumor weight inhibition Walker carcinosarcoma cells against
Mus musculus [4] = assay: Proportion of survivors was determined on the 60th day at a dose of 2400-2512 (mg/kg)/day; assay type: functional; outline: as §1
Mus musculus [5] = assay: Ratio of mean tumor volume of treated groups to that of the mean of total untreated controls in the subcutaneous Lewis Lung Carcinoma model at a dose of 2400-2512 (mg/kg)/day; assay type: functional
Outline: (§2)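 Mice bearing sc Lewis lung carcinoma (groups of 10) received the saline-dissolved agent daily on days 1-5, 1-8 or 1-10, ip or sc. Perpendicular tumor diameters were measured with vernier calipers on day 14, and volume was taken as 0.5 × length × width². T/C is treated mean volume over the mean of all untreated controls (3-4 groups of 10), pooled across experiments as mean ± SE.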

Mus musculus [6] = assay: Percent increase of mean life span of treated groups relative to the mean of the untreated control groups in the subcutaneous Lewis Lung Carcinoma model at a dose of 100-125 mg/kg/day; assay type: functional; outline: as §1
Mus musculus [7] = species: Mus musculus; assay: Tumor weight inhibition against Nettesheim lung carcinoma cells
Mus musculus [8] = assay: Average proportion of total treated mice without palpable tumors was determined in the subcutaneous Lewis Lung Carcinoma model at a dose of 2400-2512 (mg/kg)/day; assay type: functional
Outline: (§3)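 Sc-implanted Lewis lung carcinoma in mice, groups of 10. Agent dissolved in sterile saline and given daily on days 1-5, 1-8 or 1-10, ip or sc (0.5 mL/mouse). Each experiment had 3 or 4 untreated control groups of 10. The read-out was the average proportion of treated mice without palpable tumor on day 14, pooled over independent experiments as mean ± SE.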

Mus musculus [9] = assay: Average proportion of total treated mice without palpable tumors was determined in the subcutaneous Lewis Lung Carcinoma model at a dose of 1200-1500 (mg/kg)/day; assay type: functional; outline: as §3
Mus musculus [10] = assay: Average proportion of total treated mice without palpable tumors was determined in the subcutaneous Lewis Lung Carcinoma model at a dose of 500-600 (mg/kg)/day; assay type: functional; outline: as §3
Mus musculus [11] = species: Mus musculus; assay: Tumor weight inhibition against P815 mastocytoma cells
Mus musculus [12] = species: Mus musculus; assay: Increase in mean life span was measured against EMT6 mammary carcinoma cells; assay type: functional
Outline: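 EMT6 given as sc trochar implants in C3H mice, groups of 10. Drug given ip in sterile saline, 0.5 mL/mouse, at or below the maximally tolerated dose for the schedule. Mean life span excludes long-term tumor-free survivors. Animals held 60 days after implantation; Student's t test against untreated controls.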

Mus musculus [13] = assay: Percent increase of mean life span of treated groups relative to the mean of the untreated control groups in the subcutaneous Lewis Lung Carcinoma model at a dose of 158-251 (mg/kg)/day; assay type: functional; outline: as §1
Mus musculus [14] = species: Mus musculus; assay: Tumor weight inhibition against colon carcinoma 38
Mus musculus [15] = species: Mus musculus; assay: Increase in mean life span was measured against ADJ-PC6 plasmacytoma cells; assay type: functional
Outline: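 10^6 Trypan blue-excluding cells implanted ip (P815 sc) in groups of 10 mice: B6D2F1 for L5178Y and P815, BALB/c for ADJ-PC6, C3H for Gardner. Drug given ip in sterile saline, 0.5 mL/mouse, at or below the maximally tolerated dose for the schedule. ILS excludes long-term tumor-free survivors. Animals held 60 days; Student's t test against untreated controls.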

Mus musculus [16] = species: Mus musculus; assay: Tumor weight inhibition against Madison 109 lung carcinoma cells
Mus musculus [17] = assay: Proportion of survivors was determined on the 60th day at a dose of 500-600 mg/kg/day; assay type: functional; outline: as §1
Mus musculus [18] = assay: Proportion of survivors was determined on the 60th day at a dose of 158-251 mg/kg/day; assay type: functional; outline: as §1
Mus musculus [19] = assay: Average proportion of total treated mice without palpable tumors was determined in the subcutaneous Lewis Lung Carcinoma model at a dose of 158-251 (mg/kg)/day; assay type: functional; outline: as §3
Mus musculus [20] = assay: Average proportion of total treated mice without palpable tumors was determined in the subcutaneous Lewis Lung Carcinoma model at a dose of 900-1000 (mg/kg)/day; assay type: functional; outline: as §3
Mus musculus [21] = assay: Average proportion of total treated mice without palpable tumors was determined in the subcutaneous Lewis Lung Carcinoma model at a dose of 100-125 (mg/kg)/day; assay type: functional; outline: as §3
Mus musculus [22] = species: Mus musculus; assay: Tumor weight inhibition against B16 melanoma cells
Mus musculus [23] = assay: Ratio of mean tumor volume of treated groups to that of the mean of total untreated controls in the subcutaneous Lewis Lung Carcinoma model at a dose of 158-251 (mg/kg)/day; assay type: functional; outline: as §2
Mus musculus [24] = species: Mus musculus; assay: Tumor weight inhibition against EMT6 mammary carcinoma cells
Mus musculus [25] = species: Mus musculus; assay: Increase in mean life span was measured against B16 melanoma cells; assay type: functional
Mus musculus [26] = species: Mus musculus; assay: Increase in mean life span was measured against Nettesheim lung carcinoma cells; assay type: functional
Outline: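 Tumor brei, 10%, 0.5 mL, implanted sc in groups of 10 mice: CD2F1 for Nettesheim and Madison, B6D2F1 for M5076. M5076 also implanted ip with the same inoculum; Madison im at 0.2 mL. Drug given ip in saline, 0.5 mL/mouse, at or below the maximally tolerated dose. ILS excludes long-term survivors. Animals held 60 days; t test.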

Mus musculus [27] = assay: Ratio of mean tumor volume of treated groups to that of the mean of total untreated controls in the subcutaneous Lewis Lung Carcinoma model at a dose of 62-75 mg/kg/day; assay type: functional; outline: as §2

CC(c1ccccc1)C1C(=O)NC(=O)C1CCC(C(N)=O)C(CCC(CC(=O)O)C(N)=O)C(=O)O.N.N (configuration not stated)
ILS (Mus musculus [1]): 48% and 31% and 75% | ILS (Mus musculus [2]): -28% | TWI [3]: 21 | Proportion of survivors (Mus musculus [4]): 0.13 | T/C (Mus musculus [5]): 0.1 | ILS (Mus musculus [6]): 12% | TWI (Mus musculus [7]): 39 | Average proportion (Mus musculus [8]): 0.6 | Average proportion (Mus musculus [9]): 0.48 | Average proportion (Mus musculus [10]): 0.29 | TWI (Mus musculus [11]): 60 and 53 | ILS (Mus musculus [12]): 13% | ILS (Mus musculus [13]): 15% | TWI (Mus musculus [14]): 44 | ILS (Mus musculus [15]): 24% | TWI (Mus musculus [16]): 67 and 78 and 50 | Proportion of survivors (Mus musculus [17]): 0.12 | Proportion of survivors (Mus musculus [18]): 0.04 | Average proportion (Mus musculus [19]): 0.14 | Average proportion (Mus musculus [20]): 0.47 | Average proportion (Mus musculus [21]): 0.1 | TWI (Mus musculus [22]): 74 | T/C (Mus musculus [23]): 0.58 | TWI (Mus musculus [24]): 14 | ILS (Mus musculus [25]): 21% and 11% | ILS (Mus musculus [26]): 6% | T/C (Mus musculus [27]): 0.59
